Calls of active or inactive are those of the source. The rule behind the calls is not given here.
Columns and labels:
[1] = system: SNB-19; experiment: Cytotoxicity against human SNB19 cells assessed as cell growth at 5 uM by SRB assay; assay type: functional; conditions: read-out: Activity
[2] = system: NCI-H322M; experiment: Cytotoxicity against human NCI-H322M cells assessed as cell growth at 0.05 uM by SRB assay; assay type: functional; conditions: read-out: Activity
[3] = system: CAKI-1; experiment: Cytotoxicity against human Caki1 cells assessed as cell growth at 0.005 uM by SRB assay; assay type: functional; conditions: read-out: Activity
[4] = Cytotoxicity against human NCI-ADR-RES cells assessed as cell growth at 0.005 uM by SRB assay; assay type: functional; conditions: read-out: Activity
[5] = system: MDA-MB-468; experiment: Cytotoxicity against human MDA-MB-468 cells assessed as cell growth at 50 uM by SRB assay; assay type: functional; conditions: read-out: Activity
[6] = Cytotoxicity against human Hs578T cells assessed as cell growth at 0.05 uM by SRB assay; assay type: functional; conditions: Hs-578T, read-out: Activity
In short: (§1)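 Measured in the NCI-60 human tumour cell line panel using five-dose testing. Growth was recorded at each dose for each cell line, and a GI50 was derived for each line.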

[7] = system: MCF7; experiment: Cytotoxicity against human MCF7 cells assessed as cell growth at 0.5 uM by SRB assay; assay type: functional; conditions: read-out: Activity
[8] = system: KM12; experiment: Cytotoxicity against human KM12 cells assessed as cell growth at 50 uM by SRB assay; assay type: functional; conditions: read-out: Activity
[9] = system: HL-60(TB); experiment: Cytotoxicity against human HL-60(TB) cells assessed as cell growth at 5 uM by SRB assay; assay type: functional; conditions: read-out: Activity; in short: as §1
[10] = system: SF-295; experiment: Cytotoxicity against human SF295 cells assessed as cell growth at 0.5 uM by SRB assay; assay type: functional; conditions: read-out: Activity
[11] = system: PC-3; experiment: Cytotoxicity against human PC3 cells assessed as cell growth at 0.5 uM by SRB assay; assay type: functional; conditions: read-out: Activity
[12] = system: UO-31; experiment: Cytotoxicity against human UO31 cells assessed as cell growth at 50 uM by SRB assay; assay type: functional; conditions: read-out: Activity
[13] = system: MDA-MB-468; experiment: Cytotoxicity against human MDA-MB-468 cells assessed as cell growth at 0.05 uM by SRB assay; assay type: functional; conditions: read-out: Activity
[14] = system: LOX IMVI; experiment: Cytotoxicity against human LOXIMVI cells assessed as cell growth at 5 uM by SRB assay; assay type: functional; conditions: read-out: Activity
[15] = system: K562; experiment: Induction of DNA double strand breaks in human K562 cells assessed as increase in gamma-H2AX level at 25 uM after 4 hrs by chemiluminescence analysis; assay type: functional, cell-based
In short: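 K562 cells (3.4 × 10^5/mL) exposed 4 h at 37 °C to 25 µM drug or DMSO. Lysed in Tris pH 6.7/SDS buffer; 50 µg protein on 14% SDS-PAGE, PVDF blot. Rabbit anti-γH2AX (1:1000, overnight), GAPDH loading control, HRP secondary. Chemiluminescence imaged by CCD.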

[16] = system: M14; experiment: Cytotoxicity against human M14 cells assessed as cell growth at 5 uM by SRB assay; assay type: functional; conditions: read-out: Activity
[17] = system: TK-10; experiment: Cytotoxicity against human TK10 cells assessed as cell growth at 0.5 uM by SRB assay; assay type: functional; conditions: read-out: Activity
[18] = system: NCI-H322M; experiment: Cytotoxicity against human NCI-H322M cells assessed as cell growth at 0.5 uM by SRB assay; assay type: functional; conditions: read-out: Activity
[19] = system: SNB-75; experiment: Cytotoxicity against human SNB75 cells assessed as cell growth at 0.005 uM by SRB assay; assay type: functional; conditions: read-out: Activity
[20] = system: IGROV-1; experiment: Cytotoxicity against human IGROV1 cells by SRB assay; assay type: functional
In short: (§2)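 NCI-60 panel screen; 5-dose testing giving GI50 per cell line, plus a single 10 µM one-dose test. Method details not given beyond the NCI screen.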

[21] = Cytotoxicity against human Hs578T cells assessed as cell growth at 0.5 uM by SRB assay; assay type: functional; conditions: Hs-578T, read-out: Activity; in short: as §1
[22] = system: KM12; experiment: Cytotoxicity against human KM12 cells assessed as cell growth at 0.5 uM by SRB assay; assay type: functional; conditions: read-out: Activity
[23] = system: IGROV-1; experiment: Cytotoxicity against human IGROV1 cells assessed as cell growth at 5 uM by SRB assay; assay type: functional; conditions: read-out: Activity
[24] = system: UACC-62; experiment: Cytotoxicity against human UACC62 cells assessed as cell growth at 50 uM by SRB assay; assay type: functional; conditions: read-out: Activity
[25] = system: NCI-H460; experiment: Cytotoxicity against human NCI-H460 cells assessed as cell growth at 0.05 uM by SRB assay; assay type: functional; conditions: read-out: Activity
[26] = system: HCT-15; experiment: Cytotoxicity against human HCT15 cells assessed as cell growth at 0.05 uM by SRB assay; assay type: functional; conditions: read-out: Activity; in short: as §1
[27] = system: OVCAR-5; experiment: Cytotoxicity against human OVCAR5 cells assessed as cell growth at 0.005 uM by SRB assay; assay type: functional; conditions: read-out: Activity
[28] = system: NCI-H226; experiment: Cytotoxicity against human NCI-H226 cells assessed as cell growth at 0.005 uM by SRB assay; assay type: functional; conditions: read-out: Activity
[29] = system: U-251; experiment: Cytotoxicity against human U251 cells assessed as cell growth at 50 uM by SRB assay; assay type: functional; conditions: read-out: Activity
[30] = system: RXF 393; experiment: Cytotoxicity against human RXF393 cells assessed as cell growth at 0.005 uM by SRB assay; assay type: functional; conditions: read-out: Activity
[31] = system: MDA-MB-231; experiment: Cytotoxicity against human MDA-MB-231/ATCC cells assessed as cell growth at 50 uM by SRB assay; assay type: functional; conditions: read-out: Activity
[32] = system: A549; experiment: Cytotoxicity against human A549/ATCC cells assessed as cell growth at 0.5 uM by SRB assay; assay type: functional; conditions: read-out: Activity
[33] = system: OVCAR-4; experiment: Cytotoxicity against human OVCAR4 cells by SRB assay; assay type: functional; in short: as §2
[34] = system: LOX IMVI; experiment: Cytotoxicity against human LOXIMVI cells assessed as cell growth at 0.5 uM by SRB assay; assay type: functional; conditions: read-out: Activity
[35] = system: NCI-H522; experiment: Cytotoxicity against human NCI-H522 cells assessed as cell growth at 50 uM by SRB assay; assay type: functional; conditions: read-out: Activity
[36] = system: 786-0; experiment: Cytotoxicity against human 786-0 cells assessed as cell growth at 0.05 uM by SRB assay; assay type: functional; conditions: read-out: Activity
[37] = system: ACHN; experiment: Cytotoxicity against human ACHN cells assessed as cell growth at 0.5 uM by SRB assay; assay type: functional; conditions: read-out: Activity
[38] = system: MOLT-4; experiment: Cytotoxicity against human MOLT4 cells assessed as cell growth at 50 uM by SRB assay; assay type: functional; conditions: read-out: Activity
[39] = system: K562; experiment: Relative resistance, ratio of IC50 for etoposide-resistant human K/VP.5 cells to IC50 for human K562 cells; assay type: functional
[40] = system: SK-MEL-2; experiment: Cytotoxicity against human SK-MEL-2 cells assessed as cell growth at 0.05 uM by SRB assay; assay type: functional; conditions: read-out: Activity
[41] = system: NCI-H322M; experiment: Cytotoxicity against human NCI-H322M cells by SRB assay; assay type: functional; in short: as §2
[42] = system: MCF7; experiment: Cytotoxicity against human MCF7 cells assessed as cell growth at 5 uM by SRB assay; assay type: functional; conditions: read-out: Activity
[43] = system: OVCAR-4; experiment: Cytotoxicity against human OVCAR4 cells assessed as cell growth at 0.005 uM by SRB assay; assay type: functional; conditions: read-out: Activity
[44] = read-out: LC50 (the source's name)
[45] = read-out: pLC50 (the source's name) (converted)

COc1cc([C@@H]2c3cc4c(cc3[C@@H](NC(=O)CN3CCN(CCCCCCN5CCN(CC(=O)N[C@@H]6c7cc8c(cc7[C@@H](c7cc(OC)c(O)c(OC)c7)[C@H]7C(=O)OC[C@@H]76)OCO8)CC5)CC3)[C@H]3COC(=O)[C@H]23)OCO4)cc(OC)c1O
growth at 5 µM [1]: 15% | growth at 0.05 µM [2]: 105% | growth at 0.005 µM [3]: 89% | growth at 0.005 µM [4]: 104% | growth at 50 µM [5]: -33% | growth at 0.05 µM [6]: 90% | growth at 0.5 µM [7]: 31% | growth at 50 µM [8]: 10% | growth at 5 µM [9]: 6% | growth at 0.5 µM [10]: 94% | growth at 0.5 µM [11]: 80% | growth at 50 µM [12]: 64% | growth at 0.05 µM [13]: 89% | growth at 5 µM [14]: 23% | Activity [15]: Active | growth at 5 µM [16]: 35% | growth at 0.5 µM [17]: 89% | growth at 0.5 µM [18]: 93% | growth at 0.005 µM [19]: 75% | GI50 ([20]; read-out: GI50): 40 µM | CC50 [20, 44]: > 50 µM | TGI ([20]; read-out: TGI): > 50 µM | GI50 ([20]; read-out: pGI50 (converted)): 39.8 µM | CC50 [20, 45]: > 50.1 µM | TGI ([20]; read-out: pTGI (converted)): > 50.1 µM | growth at 0.5 µM [21]: 77% | growth at 0.5 µM [22]: 81% | growth at 5 µM [23]: 74% | growth at 50 µM [24]: -5% | growth at 0.05 µM [25]: 89% | growth at 0.05 µM [26]: 93% | growth at 0.005 µM [27]: 93% | growth at 0.005 µM [28]: 92% | growth at 50 µM [29]: -10% | growth at 0.005 µM [30]: 99% | growth at 50 µM [31]: 13% | growth at 0.5 µM [32]: 56% | GI50 ([33]; read-out: GI50): 10.5 µM | CC50 [33, 44]: > 50 µM | TGI ([33]; read-out: TGI): > 50 µM | GI50 ([33]; read-out: pGI50 (converted)): 10.5 µM | CC50 [33, 45]: > 50.1 µM | TGI ([33]; read-out: pTGI (converted)): > 50.1 µM | growth at 0.5 µM [34]: 61% | growth at 50 µM [35]: -16% | growth at 0.05 µM [36]: 96% | growth at 0.5 µM [37]: 95% | growth at 50 µM [38]: 5% | Ratio IC50 [39]: 21.5 | growth at 0.05 µM [40]: 100% | GI50 ([41]; read-out: GI50): 30.7 µM | CC50 [41, 44]: > 50 µM | TGI ([41]; read-out: TGI): > 50 µM | GI50 ([41]; read-out: pGI50 (converted)): 30.9 µM | CC50 [41, 45]: > 50.1 µM | TGI ([41]; read-out: pTGI (converted)): > 50.1 µM | growth at 5 µM [42]: 12% | growth at 0.005 µM [43]: 85%

— ChEMBL document CHEMBL3588757, “Structure-based design, synthesis and biological testing of piperazine-linked bis-epipodophyllotoxin etoposide analogs” (Bioorg Med Chem, 2015)
